The data set is described as follows: Toxicity liver stage against HepG2, at 10uM. The data set is classed as cell-based. The following applies: human, HepG2-A16-CD81EGFP cells; read-out: INHIBITION
Also on record: test concentration 10 uM, cell line HepG2-A16-CD81EGFP. An outline of the steps: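 Uninfected HepG2-A16-CD81EGFP cells, 3 × 10^3 per well, 1536-well, plated on prespotted compound at 10 μM final, parasite-free screening media added to match infected plates; puromycin 10 μM positive, DMSO 0.5% negative; run in parallel with 48 h PbLuc assay at 37 °C, 5% CO2; viability by CellTiter-Glo luminescence, normalized to controls.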
In the case of `CC(=O)N1N=C(Cc2ccccc2)OC1C(=O)NCC(C)C` (stereo not drawn), the cytotoxicity at 10 µM is -4.52%.

Turning to `CC(C)(C)C1CC(=O)Nc2c1cnn2Cc1ccco1` (stereo not drawn), the cytotoxicity at 10 µM was -2.17%.

Take `Cn1nc(C2CCN(CC(=O)NC3CC3)CC2)n(-c2ccccc2)c1=O`: the cytotoxicity at 10 µM was -22.3%. Consider `O=C(NCc1cccs1)c1nc2c(o1)CN(c1ncccn1)C2`, for which the cytotoxicity at 10 µM is -0.664%. The figure for `Cc1ccc(S(=O)(=O)N2CCCC3(CCCN3S(C)(=O)=O)C2)cc1F` (stereo not drawn) is 2.05%; for `COCCN1Cc2ccccc2C2(CCN(S(C)(=O)=O)CC2)C1` it is 0.121%; for `COCCO[C@@H]1C[C@H]2CN(C(=O)c3cccnc3)CCN2C1` it is -4.58%. For `COCc1nn(C(C)C)c2c1CCN(Cc1ccsc1)C2`, the cytotoxicity at 10 µM was -4.51%. Then `O=C(c1cccc(O)n1)N1CCC(O)(CN2CCC(F)(F)CC2)C1` (stereo not drawn), with 4.16%; and `CC(=O)N1CCC(c2nccnc2Nc2cnccn2)CC1`, with 4.51%; and `CCc1cc(C(=O)N2CCCC2c2nc(C)c(CC)c(O)n2)on1` (stereo not drawn), with -14.2%.

In the case of `CC(=O)N1CCC(Oc2cccc(C#N)c2)CC1`, the cytotoxicity at 10 µM stood at 6.35%. Then `COc1ccccc1CCNC(=O)NCC(=O)Nc1cccnc1`, with -15.2%; and `NC(=O)c1cn(CC2CCC2)c(C2CC2)n1`, with 12.8%. On to `CC(=O)NCc1ccc(S(=O)(=O)NC(=O)c2ccc3c(c2)COC3)cc1`, for which the cytotoxicity at 10 µM was found to be 6.42%.

On to `CC(=O)N(C)CC(=O)NC(CC(C)C)c1cccs1` (stereo not drawn), for which the cytotoxicity at 10 µM is -1.49%. Then `COc1nc(C)ccc1CNC(=O)NC(c1ncc(C)s1)C1CC1` (stereo not drawn), with -2.3%. Then `Cc1cc(N(C)C)nc(N2CCCC2c2cccnc2)n1` (stereo not drawn), with -14.1%; and `Cc1cc(CN(C2CC2)C(C)C(C)C)on1` (stereo not drawn), with -0.212%; and `O=C(CCNC(=O)NC1CCN(C2CC2)CC1)NCc1ccccc1`, with -0.769%. Then `COc1cc(C(=O)N2CCCC2CC(=O)c2cnn(C)c2)ccc1F` (stereo not drawn), with -4.62%; and `CC1CCN(C(=O)c2ccc(N(C)Cc3cnn(C)c3)nc2)CC1`, with -13.8%. With `CC1CCN(C(=O)NCCc2cc(F)ccc2F)C1` (stereo not drawn), the cytotoxicity at 10 µM came to 0.154%. Take `O=C(CCc1ccccc1)N1CCN(C(=O)c2ccc[nH]2)CC1`: the cytotoxicity at 10 µM was -5.04%.

For `CN(CCC(=O)NC1CC1)Cc1ccc(Cl)s1`, the cytotoxicity at 10 µM came out at 7.83%.

For `Cc1cc(NC(=O)CN2CCc3c(nc(C(C)C)n3C)C2)on1`, the cytotoxicity at 10 µM is -3.17%.

For `CN(Cc1nc2ccsc2c(=O)[nH]1)CC1CCCCC1`, the cytotoxicity at 10 µM is -1.05%.

`O=C(c1cccnc1)N1CCN(c2ccnc3ccsc23)CC1`: the cytotoxicity at 10 µM was determined as 5.77%. On to `COc1ccccc1CC(C)(C)NC(=O)CC(F)(F)F`, for which the cytotoxicity at 10 µM came out at 6.08%. `Fc1ccc(-c2cnc(CNC3CCc4ncnn4C3)o2)cc1` (stereo not drawn): the cytotoxicity at 10 µM was -0.174%.

As for `CC1CCN(CC(=O)NC(C#N)c2cnn(-c3ccccc3)c2)CC1` (stereo not drawn), the cytotoxicity at 10 µM is 0.724%. Then `CN(C)C1(CNC(=O)Cc2ccc(F)cc2)CCOCC1`, with 6.03%; and `Cc1cc(C)c(C(=O)NCCNc2ncnc3ccccc23)c(=O)[nH]1`, with 21%.

Turning to `O=C(Nc1ccccc1Oc1cccc(F)c1)NC1CCS(=O)(=O)C1` (stereo not drawn), the cytotoxicity at 10 µM is -6.07%. Regarding `OCC(O)CSCc1cn(-c2ccc(Cl)cc2)nn1` (stereo not drawn), the cytotoxicity at 10 µM was determined as 3.2%. The figure for `CCc1nncn1CCNC(=O)Nc1ccc2c(c1)CCCO2` is 1.79%. The figure for `CC(C)(CNc1ccc(C#N)c(C(F)(F)F)c1)C(N)=O` is 20.2%. The figure for `CN(C)C(=O)CC1CCOc2ccccc21` (stereo not drawn) is 4.17%; for `O=C(NCCCOCC1CCCO1)c1cccnc1N1CCCC1` (stereo not drawn) it is 12.4%; for `COCC1c2nnn(C)c2CCN1C(=O)Cc1ccccn1` (stereo not drawn) it is -97.1%.

In the case of `CC(C)NC(=O)c1cc2c(s1)CCN2c1ncccn1`, the cytotoxicity at 10 µM is -123%. The figure for `CC[C@H](C)Nc1ncc(-c2cccc(NC(=O)CNC)c2)cn1` is -4.97%; for `Cc1cc(CN(C)C(C(=O)O)c2cccc(C(F)(F)F)c2)on1` (stereo not drawn) it is -6.33%. As to `CCCn1ccnc1CN1CCc2[nH]cnc2C1Cc1ccccc1` (stereo not drawn), the cytotoxicity at 10 µM is -15.8%. The figure for `COc1cccc(CN2CCN(C(=O)Nc3nc(C)ns3)CC2=O)c1` is -3.05%; for `CN(C)CC1(O)CCCN(C(=O)Cn2nc3ccccc3n2)CC1` (stereo not drawn) it is -8.14%; for `CCNc1ncc(C(=O)NC2COC3(CCCC3)C2)cn1` (stereo not drawn) it is -4.53%. Then `O=C(c1cccc(Cl)c1)N1CCCC(Nc2ccc(F)cc2)C1` (stereo not drawn), with -7.05%; and `CC(C)=CCC1(CO)CCCN(Cc2nccs2)C1` (stereo not drawn), with -1.23%. Turning to `C[C@@H]1CN(CCC(=O)NCc2ccccc2Cl)C[C@@]1(O)C1CC1`, the cytotoxicity at 10 µM turned out to be 2.75%. The figure for `Cc1nc(C(C)C)sc1C(=O)N1CCN(C2CCSCC2)CC1` is 6.62%. The figure for `CNS(=O)(=O)CCNC(=O)c1coc(COc2ccc(F)cc2)n1` is 0.975%; for `O=C(NCCSc1cnn[nH]1)c1c[nH]nc1C1CCCCC1` it is -5.03%; for `CCc1cnc(C)nc1NCCC(=O)N1CCC(C)CC1` it is -0.384%.

For `CCCn1cnnc1CN(C)C(=O)C1CCCN(C2CCN(C)CC2)C1` (stereo not drawn), the cytotoxicity at 10 µM is -6.58%.

Regarding `CSCCCN1CCCC(Cn2ccnc2)C1` (stereo not drawn), the cytotoxicity at 10 µM is 5.07%. For the molecule `O=C(CCCc1ccc(F)cc1)N1C[C@@H](CN2CCOCC2)[C@@H](CO)C1`, the cytotoxicity at 10 µM is -11.8%.

As for `CC(C)(C)c1ncc(C(=O)NCCNC(=O)c2ccco2)s1`, the cytotoxicity at 10 µM is -1.98%. On to `Cc1nc(CN2CCCC(N(C)CC3CCCC3)C2)no1` (stereo not drawn), for which the cytotoxicity at 10 µM was -7.3%. On to `COc1ccc(Cl)cc1C(=O)NCCNc1cnccn1`, for which the cytotoxicity at 10 µM is -8.35%. As to `COCCOc1ccc(NC(=O)C2CC(=O)N(C(C)C)C2)cn1` (stereo not drawn), the cytotoxicity at 10 µM was -17.6%.

`CCC(O)CN1CCN(C(=O)c2cccn2Cc2ccncc2)CC1` (stereo not drawn): the cytotoxicity at 10 µM was -13%. The figure for `Cc1nc(CN(C)C2CCCN(c3cccnn3)C2)oc1C` (stereo not drawn) is -12.4%; for `OCC1CCCN1c1cc(NCc2cccc3cccnc23)ncn1` (stereo not drawn) it is -15.6%; for `CN(C)c1ncccc1C(=O)N1CCCC1Cn1cccn1` (stereo not drawn) it is -2.83%. With `COCCNC(=O)NCc1ccc(OC(C)C)c(F)c1`, the cytotoxicity at 10 µM is -8.48%.

Regarding `CCc1nnc(CN2CCN(C(=O)c3cc4ccccc4[nH]3)CC2)o1`, the cytotoxicity at 10 µM is -0.385%.

Consider `O=C(N1CCCC1)N1Cc2nccn2CC(COc2cccnc2)C1` (stereo not drawn), for which the cytotoxicity at 10 µM was found to be 0.997%.

As to `O=C(C[C@@H]1COC[C@H]2CN(Cc3ccc(F)cc3)C[C@@H]12)N1CCCC1`, the cytotoxicity at 10 µM turned out to be 4.09%. `CCN(C)c1ncnc2c1CCN(C(=O)N1CCCC1)CC2`: the cytotoxicity at 10 µM was -6.9%.

For `O=S1(=O)NCC2(CCN(c3ncccn3)CC2)COc2ccccc21`, the cytotoxicity at 10 µM is -1.34%.

For the molecule `Cc1cnc(N2CCc3c(cnc(C)c3C(=O)O)C2)nc1`, the cytotoxicity at 10 µM was determined as 8.1%. Then `Cc1ccoc1C1=NNC(=CN2CCn3c(C)nnc3C2)O1`, with -16.4%.

For the origin of these results see ChEMBL document CHEMBL4513216, “Probing the Open Global Health Chemical Diversity Library for Multistage-Active Starting Points for Next-Generation Antimalarials” (ACS Infect Dis, 2020).
